Assay results taken from ChEMBL document CHEMBL1157570, “Development of potent and selective inhibitors of ecto-5'-nucleotidase based on an anthraquinone scaffold” (J Med Chem, 2010).
Calls of active or inactive are those of the source. The rule behind the calls is not given here.

Assays:
P2Y purinoceptor 2 = P2Y purinoceptor 2 (Homo sapiens, UniProt P41231); test: Antagonist activity at human P2Y2 receptor expressed in astrocytoma cells assessed as inhibition of intracellular calcium mobilization; format: functional, cell-based
Method in brief: (§1)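 Astrocytoma cells stably expressing the receptor, loaded with Fura-2 AM. Cells preincubated with test agent for at least 20 min, then challenged with 1 μM UTP (P2Y2), 3 μM UTP (P2Y4) or 3 μM UDP (P2Y6). Ca2+ fluorescence read at ex 320/em 520 nm. Full curves (7-8 concentrations over 3 log units) run when inhibition exceeded 40% at 10 μM. Three experiments, each in triplicate.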

P2Y purinoceptor 4 = P2Y purinoceptor 4 (Homo sapiens, UniProt P51582); test: Antagonist activity at human P2Y4 receptor expressed in astrocytoma cells assessed as inhibition of intracellular calcium mobilization; format: functional, cell-based; method in brief: as §1
[1] = Selectivity ratio of Ki for rat ecto-5'-nucleotidase to Ki for human NTPdase1
5'-nucleotidase = biological target: T1, 5'-nucleotidase (Rattus norvegicus, UniProt P21588); test: Inhibition of rat ecto-5'-nucleotidase expressed in Sf9 cells by capillary electrophoresis method
T1 sequence (P21588 whole entry): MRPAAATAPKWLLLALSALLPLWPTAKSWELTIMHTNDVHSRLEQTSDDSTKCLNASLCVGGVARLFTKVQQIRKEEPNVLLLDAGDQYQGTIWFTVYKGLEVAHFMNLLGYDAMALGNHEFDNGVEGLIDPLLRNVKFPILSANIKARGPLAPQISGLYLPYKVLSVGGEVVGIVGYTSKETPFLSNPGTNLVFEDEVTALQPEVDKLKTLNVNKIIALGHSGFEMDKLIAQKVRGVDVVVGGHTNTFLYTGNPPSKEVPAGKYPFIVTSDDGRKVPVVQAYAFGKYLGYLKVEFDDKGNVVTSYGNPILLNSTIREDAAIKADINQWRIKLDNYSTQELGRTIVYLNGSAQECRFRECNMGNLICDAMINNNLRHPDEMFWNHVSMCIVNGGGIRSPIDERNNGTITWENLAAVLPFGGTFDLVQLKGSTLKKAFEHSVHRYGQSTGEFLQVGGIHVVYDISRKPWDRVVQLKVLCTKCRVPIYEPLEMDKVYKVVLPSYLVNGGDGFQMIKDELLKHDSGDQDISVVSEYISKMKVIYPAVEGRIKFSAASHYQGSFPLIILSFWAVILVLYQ
Method in brief: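 Rat eN, GST-fused, made in Sf9 cells and purified on GSH-agarose. 500 μM AMP in Hepes pH 7.4 with Mg2+/Ca2+, 37 °C for 15 min. Adenosine measured by capillary electrophoresis at 260 nm. Inhibitor at 6-8 concentrations spanning about 3 log units. […] Three experiments, each in duplicate.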

[2] = biological target: T2, Ectonucleoside triphosphate diphosphohydrolase 3 (Homo sapiens, UniProt O75355); test: Inhibition of human NTPdase3 by capillary electrophoresis method
T2 sequence (O75355 whole entry): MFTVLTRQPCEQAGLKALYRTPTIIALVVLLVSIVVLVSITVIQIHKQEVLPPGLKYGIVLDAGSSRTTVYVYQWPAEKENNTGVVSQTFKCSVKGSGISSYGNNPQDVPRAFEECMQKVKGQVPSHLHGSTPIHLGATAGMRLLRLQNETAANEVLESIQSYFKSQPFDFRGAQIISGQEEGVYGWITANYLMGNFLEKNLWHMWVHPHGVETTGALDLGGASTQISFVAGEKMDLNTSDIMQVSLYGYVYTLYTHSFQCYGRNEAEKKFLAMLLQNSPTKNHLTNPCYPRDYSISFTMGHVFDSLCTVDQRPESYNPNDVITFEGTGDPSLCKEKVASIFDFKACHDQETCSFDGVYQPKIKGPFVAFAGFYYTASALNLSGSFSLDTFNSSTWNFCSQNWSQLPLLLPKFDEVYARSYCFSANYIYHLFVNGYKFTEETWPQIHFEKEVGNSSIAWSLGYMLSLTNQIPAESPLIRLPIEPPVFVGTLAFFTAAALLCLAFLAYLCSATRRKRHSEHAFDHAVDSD
Method in brief: (§2)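 Membrane preparations containing human NTPDase1, 2 or 3. Inhibitor added in water or 1% DMSO. Incubated 10 min at 37 °C, stopped at 99 °C for 5 min. Diluted with 20 μM UMP as internal standard, then analysed by capillary electrophoresis. Triplicates in two experiments.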

P2Y purinoceptor 6 = P2Y purinoceptor 6 (Rattus norvegicus, UniProt Q63371); test: Antagonist activity at rat P2Y6 receptor expressed in astrocytoma cells assessed as inhibition of intracellular calcium mobilization; format: functional, cell-based; method in brief: as §1
[3] = biological target: T3, Ectonucleoside triphosphate diphosphohydrolase 2 (Homo sapiens, UniProt Q9Y5L3); test: Inhibition of human NTPdase2 by capillary electrophoresis method; method in brief: as §2
T3 sequence (Q9Y5L3 whole entry): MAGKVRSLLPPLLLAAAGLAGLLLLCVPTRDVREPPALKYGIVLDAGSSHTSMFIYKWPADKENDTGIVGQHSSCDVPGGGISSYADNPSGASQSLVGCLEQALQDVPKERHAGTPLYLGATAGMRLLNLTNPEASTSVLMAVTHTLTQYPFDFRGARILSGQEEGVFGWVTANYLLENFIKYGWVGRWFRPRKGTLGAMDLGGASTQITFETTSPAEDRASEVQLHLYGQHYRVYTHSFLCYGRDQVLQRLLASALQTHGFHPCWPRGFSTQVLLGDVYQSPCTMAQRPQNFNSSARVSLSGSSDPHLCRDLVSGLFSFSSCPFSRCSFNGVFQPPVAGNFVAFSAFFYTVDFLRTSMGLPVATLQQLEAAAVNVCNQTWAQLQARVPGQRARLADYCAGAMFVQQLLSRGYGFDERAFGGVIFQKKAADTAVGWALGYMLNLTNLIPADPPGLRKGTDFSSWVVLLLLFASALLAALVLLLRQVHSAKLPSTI

[4] = biological target: T4, Ectonucleoside triphosphate diphosphohydrolase 1 (Homo sapiens, UniProt P49961); test: Inhibition of human NTPdase1 by capillary electrophoresis method; method in brief: as §2
T4 sequence (P49961 whole entry): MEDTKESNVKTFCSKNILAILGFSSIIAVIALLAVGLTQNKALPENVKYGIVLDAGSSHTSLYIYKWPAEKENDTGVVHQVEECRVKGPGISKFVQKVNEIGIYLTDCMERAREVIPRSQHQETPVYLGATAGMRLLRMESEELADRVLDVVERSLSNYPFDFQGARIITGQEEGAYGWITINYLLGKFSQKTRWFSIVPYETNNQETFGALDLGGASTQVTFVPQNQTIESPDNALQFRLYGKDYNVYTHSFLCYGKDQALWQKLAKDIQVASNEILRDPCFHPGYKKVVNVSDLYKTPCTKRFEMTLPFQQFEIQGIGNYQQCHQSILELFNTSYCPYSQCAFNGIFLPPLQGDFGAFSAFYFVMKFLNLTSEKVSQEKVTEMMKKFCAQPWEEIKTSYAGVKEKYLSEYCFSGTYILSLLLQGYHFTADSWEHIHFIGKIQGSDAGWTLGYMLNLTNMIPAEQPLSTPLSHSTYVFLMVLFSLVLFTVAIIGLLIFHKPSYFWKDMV

[5] = biological target: T5, Nucleoside triphosphate diphosphohydrolase 3 (Rattus norvegicus, UniProt A6I415); test: Inhibition of rat NTPdase3 by capillary electrophoresis method
T5 sequence (A6I415 whole entry): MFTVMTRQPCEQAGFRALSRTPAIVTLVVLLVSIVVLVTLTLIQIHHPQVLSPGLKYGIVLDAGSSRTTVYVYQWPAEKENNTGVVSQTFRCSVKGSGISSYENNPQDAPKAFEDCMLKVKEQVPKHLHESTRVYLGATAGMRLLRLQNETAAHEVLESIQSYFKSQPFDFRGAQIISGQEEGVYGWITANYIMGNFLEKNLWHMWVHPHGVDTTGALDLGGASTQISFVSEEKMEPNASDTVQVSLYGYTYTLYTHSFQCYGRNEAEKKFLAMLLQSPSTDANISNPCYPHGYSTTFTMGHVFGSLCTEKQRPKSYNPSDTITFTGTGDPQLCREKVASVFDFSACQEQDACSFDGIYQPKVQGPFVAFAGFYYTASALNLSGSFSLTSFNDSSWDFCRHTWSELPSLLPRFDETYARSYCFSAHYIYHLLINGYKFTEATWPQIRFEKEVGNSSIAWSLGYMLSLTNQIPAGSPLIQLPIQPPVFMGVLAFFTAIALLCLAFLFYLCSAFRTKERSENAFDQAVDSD

[6] = biological target: T6, Ectonucleoside triphosphate diphosphohydrolase 2 (Rattus norvegicus, UniProt O35795); test: Inhibition of rat NTPdase2 by capillary electrophoresis method
T6 sequence (O35795 whole entry): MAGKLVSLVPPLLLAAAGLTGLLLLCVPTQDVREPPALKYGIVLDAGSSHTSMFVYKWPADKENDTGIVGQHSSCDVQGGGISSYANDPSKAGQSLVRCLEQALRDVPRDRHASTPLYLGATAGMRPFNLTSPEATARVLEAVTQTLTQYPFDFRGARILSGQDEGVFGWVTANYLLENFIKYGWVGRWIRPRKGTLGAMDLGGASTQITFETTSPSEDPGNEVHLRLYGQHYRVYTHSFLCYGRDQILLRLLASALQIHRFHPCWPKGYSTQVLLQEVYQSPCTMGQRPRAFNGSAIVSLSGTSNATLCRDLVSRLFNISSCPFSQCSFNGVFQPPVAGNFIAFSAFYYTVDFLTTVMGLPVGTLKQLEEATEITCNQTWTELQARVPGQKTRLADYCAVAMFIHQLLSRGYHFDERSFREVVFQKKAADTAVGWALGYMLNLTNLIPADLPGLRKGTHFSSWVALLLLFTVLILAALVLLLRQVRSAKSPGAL

[7] = biological target: T7, 5'-nucleotidase (Rattus norvegicus) (UniProt P21588); test: Inhibition of rat ecto-5'-nucleotidase expressed in Sf9 cells by competitive Lineweaver-Burke plot
T7 sequence (whole entry): T1 sequence (P21588 whole entry)
Method in brief: (§3)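 Purified recombinant rat eN from Sf9 cells. Reaction rates measured across a range of AMP concentrations, with inhibitor absent or at 0.2, 1 or 5 μM. Adenosine formed was quantified by capillary electrophoresis at 260 nm. Km and Vmax were compared on Michaelis-Menten and Lineweaver-Burk plots to assign the inhibition mode.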

[8] = biological target: T7, 5'-nucleotidase (Rattus norvegicus); test: Inhibition of rat ecto-5'-nucleotidase expressed in Sf9 cells by competitive Michaelis-Menten plot; method in brief: as §3
[9] = biological target: T8, Ectonucleoside triphosphate diphosphohydrolase 1 (Rattus norvegicus, UniProt P97687); test: Inhibition of rat NTPdase1 by capillary electrophoresis method
T8 sequence (P97687 whole entry): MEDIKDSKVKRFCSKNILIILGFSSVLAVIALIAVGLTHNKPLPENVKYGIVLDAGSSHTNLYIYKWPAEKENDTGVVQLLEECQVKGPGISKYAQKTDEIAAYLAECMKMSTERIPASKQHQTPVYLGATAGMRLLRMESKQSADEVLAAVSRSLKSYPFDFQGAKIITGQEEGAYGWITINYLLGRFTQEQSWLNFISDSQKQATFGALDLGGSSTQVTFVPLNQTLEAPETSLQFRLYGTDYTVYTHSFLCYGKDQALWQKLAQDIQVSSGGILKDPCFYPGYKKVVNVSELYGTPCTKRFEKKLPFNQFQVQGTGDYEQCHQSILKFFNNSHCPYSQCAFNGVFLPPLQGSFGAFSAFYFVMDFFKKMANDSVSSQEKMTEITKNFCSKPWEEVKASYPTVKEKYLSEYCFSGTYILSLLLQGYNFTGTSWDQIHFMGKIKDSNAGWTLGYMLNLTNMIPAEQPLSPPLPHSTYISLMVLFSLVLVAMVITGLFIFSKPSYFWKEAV

Sequence of P2Y purinoceptor 2 (P41231 whole entry): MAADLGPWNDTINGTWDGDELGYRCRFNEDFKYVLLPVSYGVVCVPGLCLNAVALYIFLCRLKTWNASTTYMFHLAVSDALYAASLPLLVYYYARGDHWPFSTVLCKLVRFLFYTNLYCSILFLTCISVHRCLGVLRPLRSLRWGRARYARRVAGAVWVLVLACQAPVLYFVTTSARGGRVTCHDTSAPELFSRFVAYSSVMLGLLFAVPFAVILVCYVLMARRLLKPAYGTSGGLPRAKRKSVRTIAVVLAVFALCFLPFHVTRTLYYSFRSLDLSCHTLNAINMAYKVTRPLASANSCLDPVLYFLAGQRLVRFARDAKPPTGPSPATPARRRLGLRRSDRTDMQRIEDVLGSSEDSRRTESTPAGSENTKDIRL
Sequence of P2Y purinoceptor 6 (Q63371 whole entry): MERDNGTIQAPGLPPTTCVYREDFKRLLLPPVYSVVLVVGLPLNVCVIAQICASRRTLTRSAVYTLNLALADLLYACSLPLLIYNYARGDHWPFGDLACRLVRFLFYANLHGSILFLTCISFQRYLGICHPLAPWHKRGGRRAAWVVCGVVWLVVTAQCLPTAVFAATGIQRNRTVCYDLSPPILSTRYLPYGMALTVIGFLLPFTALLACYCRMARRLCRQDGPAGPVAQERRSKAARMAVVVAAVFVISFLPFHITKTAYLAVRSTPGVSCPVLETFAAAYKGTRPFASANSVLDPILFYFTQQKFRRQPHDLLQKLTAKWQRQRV
Sequence of P2Y purinoceptor 4 (P51582 whole entry): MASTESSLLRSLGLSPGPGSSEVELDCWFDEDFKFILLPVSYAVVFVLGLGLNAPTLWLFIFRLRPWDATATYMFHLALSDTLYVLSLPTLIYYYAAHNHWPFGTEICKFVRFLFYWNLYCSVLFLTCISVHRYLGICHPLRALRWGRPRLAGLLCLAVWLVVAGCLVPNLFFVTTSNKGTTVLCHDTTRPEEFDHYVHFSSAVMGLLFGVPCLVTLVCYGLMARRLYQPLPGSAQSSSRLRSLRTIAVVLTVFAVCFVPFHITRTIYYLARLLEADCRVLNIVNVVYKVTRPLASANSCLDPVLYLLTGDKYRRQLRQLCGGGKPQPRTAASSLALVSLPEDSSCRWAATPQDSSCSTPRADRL

SMILES	IC50 (P2Y purinoceptor 2) [µM]	IC50 (P2Y purinoceptor 4) [µM]	Ratio Ki [1]	Ki (5'-nucleotidase) [µM]	Ki [2] [µM]	IC50 (P2Y purinoceptor 6) [µM]	Ki [3] [µM]	Ki [4] [µM]	Ki [5] [µM]	Ki [6] [µM]	inhibition [7]	inhibition [8]	Ki [9] [µM]
Nc1c(S(=O)(=O)O)cc(Nc2ccc(F)cc2C(=O)O)c2c1C(=O)c1ccccc1C2=O	29.9	> 10	> 150	0.26	> 60	10	> 200	> 40	–	–	–	–	–
Nc1c(S(=O)(=O)O)cc(Nc2cccc3ccccc23)c2c1C(=O)c1ccccc1C2=O	–	–	–	0.53	–	30	–	–	1.5	> 400	Active	Active	> 150
Nc1c(S(=O)(=O)O)cc(Nc2ccccc2)c2c1C(=O)c1ccccc1C2=O [ACID BLUE 25]	11	25.8	–	15.2	–	> 10	–	–	14.3	35.8	–	–	49.1
Nc1c(S(=O)(=O)O)cc(Nc2ccc3cc4ccccc4cc3c2)c2c1C(=O)c1ccccc1C2=O	10	> 10	17	0.15	> 60	> 10	> 200	2.59	–	–	–	–	–
